# High-throughput results from PubChem.
# RGS4 block – RGS4 inhibitors, primary screen, cell-based, HEK293 M3R inducible RGS4, calcium flux; actives 0.45% (n = 310,000); AID 463165, 2010; Fluo-4 calcium flux; active compounds read high; triggered by carbachol at its EC20; B-score at 10 µM;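 active = B-score, a plate-corrected calcium signal, over three deviations above library mean, with baseline fluorescence within five deviations of library mean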;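 also: RGS4 expression induced by doxycycline in cells with stable M3 receptor; B-score is computed from the integrated fluorescence ratio over baseline after carbachol; higher B-score means a larger calcium signal and so more RGS4 inhibition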
# Target sequence (P49798 whole entry, looked up): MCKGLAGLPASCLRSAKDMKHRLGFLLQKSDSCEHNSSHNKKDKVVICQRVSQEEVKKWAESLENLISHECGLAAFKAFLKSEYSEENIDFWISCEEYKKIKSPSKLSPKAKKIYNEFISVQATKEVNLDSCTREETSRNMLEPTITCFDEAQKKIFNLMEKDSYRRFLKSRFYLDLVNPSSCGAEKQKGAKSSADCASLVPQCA
# MrgX1 ag – agonists of human MrgX1 receptor, primary screen, HEK293 cells, Fluo-4 calcium flux. B-score at 10 µM. AID 588627, 2011. Mas-related G-protein coupled receptor member X1 (Homo sapiens), Q96LB2. actives 0.44% (n = 310,000). Fluo-4 calcium fluorescence, agonist mode; active compounds read high;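 active = calcium response B-score plate-corrected fluorescence ratio at least 3 library SD, with starting fluorescence B-score inside 5 SD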
# Target sequence (Q96LB2 whole entry, looked up): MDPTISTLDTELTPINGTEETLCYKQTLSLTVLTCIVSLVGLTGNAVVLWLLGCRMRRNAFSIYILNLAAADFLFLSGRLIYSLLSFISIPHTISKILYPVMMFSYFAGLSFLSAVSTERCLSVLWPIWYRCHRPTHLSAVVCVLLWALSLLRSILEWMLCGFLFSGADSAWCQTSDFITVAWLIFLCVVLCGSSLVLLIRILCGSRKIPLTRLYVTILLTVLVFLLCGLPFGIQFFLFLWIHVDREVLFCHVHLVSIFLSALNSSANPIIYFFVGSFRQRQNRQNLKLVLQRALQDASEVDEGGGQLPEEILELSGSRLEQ
#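 Test system: HEK293 cells stably expressing human MrgX1 receptor; Input: fifteen thousand cells per well; Dosing: compound delivered in addition one of three; Schedule: overnight seeding, then 1 h dark dye loading; Technique: Fluo-4 NW calcium fluorescence; Measure: B-scored fluorescence response ratio; Controls: positive and negative controls per plate.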
# MrgX1 antagonist – antagonists of human MrgX1 receptor, primary screen, HEK293 cells, Fluo-4 calcium flux; BAM8-22 antagonism; active compounds read low; B-score at 10 µM; actives 1.3% (n = 310,000);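 active = calcium-response B-score plate-corrected more than 3 library SD below zero, starting fluorescence within 5 deviations, no agonist response on first addition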;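 also: peak minus trough fluorescence over baseline after final BAM8-22 challenge near maximal dose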
# RGS4 pot – RGS4 potentiators or activators, primary screen, cell-based, HEK293 M3R inducible RGS4, calcium flux. carbachol calcium flux Fluo4; active compounds read low. B-score at 10 µM. actives 0.92% (n = 310,000). AID 463111, 2010;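 active = B-score of the integrated calcium signal more than 4 SD below the library mean, with starting fluorescence not abnormally high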;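 also: negative B-score means reduced calcium response which marks RGS4 activation or potentiation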
#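 System: HEK293 FlpIn-TREx cells, stable M3R, doxycycline-inducible RGS4. Timing: overnight RGS4 induction, 30 min dye load 37 °C, 20 min compound RT. Also added: carbachol, ECmax concentration. Measured by: Fluo4 fluorescence kinetic imaging of calcium. Evaluation: integrated calcium ratio converted to B score.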
# MrgX1 allo act – positive allosteric modulators of MrgX1, primary screen, HEK293 cells, Fluo-4 calcium flux | Mas-related G-protein coupled receptor member X1 (Homo sapiens), Q96LB2 | FDSS; active compounds read high | B-score at 10 µM | actives 0.63% (n = 310,000);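 active = plate-corrected calcium response at least 3 library SD above typical, normal starting fluorescence, not activating the receptor alone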;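 also: compound read alongside a low EC10 to EC30 dose of BAM8-22 agonist; peak minus trough fluorescence over baseline measured at the second addition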
# The depositor's hits bear a star; i = inactive; x = no result given. Rows were chosen to be rich in hits. Some 3.5% of all compounds tested hit in one or more screens of this group.
SMILES,RGS4 block,MrgX1 ag,MrgX1 antagonist,RGS4 pot,MrgX1 allo act
Cc1cccc(NC(=O)NNC(=O)c2cc3occc3[nH]2)c1C,i,i,i,i,i
CC1=NNC(=O)C1C(c1ccc(Cl)cc1)C(C#N)C#N (stereo unspecified),i,i,i,i,i
O=C(CCl)N(c1ccccc1)C1CCCCC1,i,i,i,-7*,i
C(=N/Nc1nc(-c2ccccc2)cc(-c2ccccc2)n1)/c1cccnc1,i,i,i,-7.1*,i
O=C(c1c(F)c(F)c(F)c(F)c1F)N1CCN(c2cccc(C(F)(F)F)c2)CC1,i,i,i,-7.2*,i
O=[N+]([O-])c1ccc(N2CCN(C(=S)Nc3ccccc3)CC2)cc1,i,i,i,i,7.5*
COC(=O)c1ccccc1SC(CC(=O)c1ccccc1)c1ccc(F)cc1 (stereo unspecified),i,i,i,-7.1*,i
CCCC(=O)NC1=C(C#N)C2(CCCC2)Cc2ccccc21,i,i,i,i,i
O=C(c1ccccc1F)N1CCN(c2cccc(C(F)(F)F)c2)CC1,i,i,i,i,i
CCOC(=O)CSc1nc2sc3c(c2c(=O)n1C1CCCCC1)CCN(C)C3,i,i,i,-10*,i
CCN(CC)S(=O)(=O)c1ccc(Nc2nc3ccccc3n3nnnc23)cc1,i,i,-6.8*,i,14*
Cc1cc(S(=O)(=O)N2CCOCC2)ccc1OCC(=O)Nc1ccc(Br)cc1F,i,i,i,i,i
OCCN1C[C@H](O)[C@@H](O)[C@H](O)[C@H]1CO,i,i,-9.5*,i,i
O=C(NCCCn1ccnc1)C1c2ccccc2Oc2ccccc21,i,i,i,-7.4*,i
C/C(=N/Nc1ccc([N+](=O)[O-])cc1)c1c[nH]c2ccccc12,i,i,-4.9*,i,i
Cc1cc(/C=N\NC(=O)CC(=O)NC2CCCCC2)c(C)n1-c1cccc(Cl)c1Cl,i,i,-6.3*,i,i
C/C(=C\C(=O)c1ccc(Br)cc1)Nc1ccc(Cl)cc1,i,i,i,-7.2*,i
O=C1CCCC(O)=C1N=Nc1ccc2c(c1)OCO2,i,i,-5*,i,i
COc1cccc(C(C(=O)NC(C)(C)C)N(Cc2ccc(F)cc2)C(=O)CCC(=O)Nc2cc(C)on2)c1OC (stereo unspecified),i,i,i,i,i
CC(C)CCC(C)NC(=O)CN1C(=O)NC(C)(c2ccc3ccccc3c2)C1=O (stereo unspecified),i,i,i,i,i
CN1CCN(C2=C(Cl)C(=O)C(c3cnc(N4CCCCC4)s3)=C(Cl)C2=O)CC1,i,i,i,-7.1*,i
Cc1cc(-c2nc(-c3ccncc3)no2)ccc1[N+](=O)[O-],i,i,i,i,i
CN1CCc2cc3c(c4c2[C@H]1[C@H](O)c1ccccc1-4)OCO3,i,i,i,-7.4*,i
O=C(Nc1ccc(OC(F)(F)F)cc1)Nc1cccc([N+](=O)[O-])c1,i,i,-6.6*,i,i
CCCCCCc1cc2cc(C(=O)NCc3ccccc3)c(=N)oc2cc1O,i,i,i,i,7*
SMILES,RGS4 block,MrgX1 ag,MrgX1 antagonist,RGS4 pot,MrgX1 allo act
O=C(Nc1nc(N2C(=O)c3ccccc3C2=O)n(-c2ccccc2)n1)c1ccc(Cl)cc1,i,i,i,i,i
CCOc1cc(/C=C(\C#N)C(=O)Nc2ccccc2C(=O)O)ccc1OC(=O)c1ccc(C)cc1,i,i,-4.9*,i,i
COC(=O)c1cnn(-c2ccccc2)c1N,i,i,i,i,i
COc1cc(/C=C2/SC(=S)N(c3c(C)n(C)n(-c4ccccc4)c3=O)C2=O)ccc1O,i,36*,i,i,i
O=C(NCC1CCCO1)C1CCC(CNS(=O)(=O)c2ccccc2)CC1 (stereo unspecified),i,i,i,i,i
O=C1NN(c2ccc(Br)cc2)C(=O)/C1=C\c1ccc(O)cc1O,i,i,i,i,i
Cc1oc2c(cc(NS(=O)(=O)c3ccc(C(C)C)cc3)c3ccccc32)c1C(=O)O,i,i,i,-8.6*,i
CS(=O)(=O)c1ccc(-c2cccc(NC(=O)c3ccco3)c2)nn1,i,i,i,i,i
CCOC(=O)N1CCN(C(=O)/C(=C\c2ccc(SC)cc2)NC(=O)c2ccccc2)CC1,i,i,i,i,i
CCN(CC)c1ccc(C=C2C(=O)OC(c3ccccc3)OC2=O)cc1 (stereo unspecified),i,27*,i,i,i
COc1cc(/C=C2\CCC/C(=C\c3ccc(O)c(OC)c3)C2=O)ccc1O,i,i,-5.7*,-9.9*,i
O=C(N/N=C/c1ccncc1)c1ccc(NS(=O)(=O)c2cccs2)cc1,i,i,i,i,9.6*
COc1ccccc1NC(=S)N/N=C/c1cccc(C)c1,i,i,i,i,i
CC(NC(=O)CCNC(=O)N1CCn2c1nc1ccccc12)c1ccccc1 (stereo unspecified),i,i,i,i,i
CCOc1cc2c(cc1/C=C/c1noc(C)c1[N+](=O)[O-])OC(C)C2 (stereo unspecified),i,41*,i,i,i
OC[C@H]1O[C@@H](n2cnc3c(NC4CCCC4)ncnc32)[C@H](O)[C@@H]1O,i,i,i,i,i
CCc1cc(=O)oc2cc(OC(=O)CN3C(=O)NC4(CCCC4)C3=O)ccc12,i,i,-6.9*,i,i
CCc1cccc(CC)c1NC(=O)/C(C#N)=C/c1ccccc1C(F)(F)F,i,i,i,i,i
Cc1cccc(C)c1-n1cccc1/C=C1/C(=N)N2C(=NC1=O)SN=C2S(C)(=O)=O,i,i,i,-7.9*,i
Cc1ccc(C(=O)C(C)OC(=O)C2CC(=O)N(C3CCCCC3)C2)cc1 (stereo unspecified),i,i,i,i,i
Cc1ccc2oc(-c3cccc(NC(=S)NC(=O)/C=C/c4ccco4)c3)nc2c1,i,i,i,-7.1*,i
COC(=O)C1=C(C)N(c2ccc(OC)cc2)C(C)=C(C(=O)OC)C1c1ccccc1,i,i,i,i,i
